Molecules are shown by their SMILES. Activity calls are given as the source filed them. The rule behind the calls is not given here.

In test [1] the test system is H4. Briefly: Induction of light chain 3-GFP level in human H4 cells at 4.9 uM after 24 hrs by high throughput fluorescence microscopy relative to control. In kind it is functional. The gist of the method: (§1)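 H4 cells stably expressing LC3-GFP, kept in DMEM/10% FBS at 37°C, 5% CO2, were seeded in 96-well plates and exposed to compound for 24 h. Cells were then fixed in 4% paraformaldehyde and stained with 3 μg/ml DAPI. Automated fluorescence microscopy scored the number, size and intensity of LC3-GFP spots. Values are percent of DMSO wells, in triplicate, mean ± SD. Rapamycin served as positive control.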

The subject of test [2] is H4. Briefly: Increase in light chain 3-GFP+ autophagosome vesicle intensity per cell in human H4 cells at 4.9 uM after 24 hrs by high throughput fluorescence microscopy relative to control. In kind it is functional. The gist of the method:
(§2)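 H4 cells stably expressing LC3-GFP, seeded in 96-well plates and exposed to compound for 24 h; fixed in 4% paraformaldehyde, nuclei stained with 3 μg/ml DAPI. Automated fluorescence microscopy scored number, size and intensity of LC3-GFP spots; values expressed relative to DMSO-treated wells, rapamycin positive control. Triplicate wells, mean ± SD; experiments repeated three times.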

Test [3] concerns H4. The experiment in a line: Induction of light chain 3-GFP level in human H4 cells at 5.0 uM after 24 hrs by high throughput fluorescence microscopy relative to control. In kind it is functional. In outline:
as §1

Test [4] has as its system H4. Briefly: Effect on FYVE-RFP+ vesicle intensity per cell in human H4 cells after 2 hrs relative to control. It counts as functional. More on the design: concentration or dose not given beside the values. The gist of the method:
(§3)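 H4 cells stably expressing FYVE-RFP (H4-FYVE), grown in DMEM with 10% FBS, penicillin/streptomycin and 2 mM L-glutamine at 37°C, 5% CO2, seeded in 96-well plates and exposed to compound. Fixed in 4% paraformaldehyde, nuclei stained with 3 μg/ml DAPI, FYVE-RFP+ vesicles quantified by high-throughput fluorescence microscopy against DMSO control. Triplicate wells, mean ± SD.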

Test [5] has as its system H4. The experiment in a line: Effect on FYVE-RFP+ vesicle intensity per cell in human H4 cells after 4 hrs relative to control. In kind it is functional. More on the design: concentration or dose not given beside the values. The gist of the method: as §3
In test [6] the test system is H4. Briefly: Increase in ratio of light chain 3 subunit 2 to light chain 3 subunit 1 in human H4 cells at 4.9 uM after 4 hrs by Western blot. In kind it is functional, cell-based. The gist of the method:
(§4)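 H4 cells were exposed to compound for 4 h, then lysed. Lysates were blotted with anti-LC3 antibody, with actin as loading control, and the LC3II/LC3I band ratio was taken.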
For orientation: Immunoblotting shows a protein as a band on a membrane.

Test [7] has as its system H4. The experiment in a line: Increase in long-lived protein degradation in human H4 cells after 24 hrs relative to control. It counts as functional. Also on record: concentration or dose not given beside the values.
Test [8] concerns H4. The experiment in a line: Increase in long-lived protein degradation in human H4 cells after 4 hrs relative to control. It counts as functional. Also on record: concentration or dose not given beside the values.
Test [9] has as its system H4. Briefly: Reduction of poly(Q) level in human H4 cells expressing EGFP-Q79-HA after 24 hrs. It counts as functional, cell-based. The gist of the method: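 H4 cells were transiently transfected with an EGFP-Q79-HA expression vector. The medium was replaced 6 h after transfection and compounds were added. Poly(Q) was detected with anti-HA antibody.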
Test [10] deals with H4. The experiment in a line: Increase in long-lived protein degradation in human H4 cells after 2 hrs relative to control. In kind it is functional. Also on record: concentration or dose not given beside the values.
The test system of test [11] is H4. Briefly: Increase in light chain 3-GFP+ autophagosome vesicle number per cell in human H4 cells at 4.9 uM after 24 hrs by high throughput fluorescence microscopy relative to control. In kind it is functional. The gist of the method:
as §1

The target of test [12] is T1, Serine/threonine-protein kinase mTOR (Homo sapiens, UniProt P42345). Briefly: Effect on mTOR phosphorylation in human H4 cells at 4.9 uM after 4 hrs. In kind it is cell-based. In outline: (§5)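 H4 cells treated with compound for 4 h; lysates analysed by Western blot using anti-phospho/non-phospho mTOR antibody, with actin as loading control; rapamycin used for comparison. Cells grown in DMEM with 10% FBS, penicillin/streptomycin, 2 mM L-glutamine at 37°C, 5% CO2.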

Test [13] deals with H4. Briefly: Effect on FYVE-RFP+ vesicle intensity per cell in human H4 cells after 8 hrs relative to control. It counts as functional. More on the design: concentration or dose not given beside the values. In outline: as §3
Test [14] concerns H4. The experiment in a line: Increase in long-lived protein degradation in human H4 cells after 1 hr relative to control. It counts as functional. More on the design: concentration or dose not given beside the values.
The subject of test [15] is H4. Briefly: Induction of light chain 3-GFP level in human H4 cells at 3.9 uM after 24 hrs by high throughput fluorescence microscopy relative to control. In kind it is functional. In outline:
as §1

The test system of test [16] is H4. Briefly: Increase in light chain 3-GFP+ autophagosome vesicle intensity per cell in human H4 cells at 3.9 uM after 24 hrs by high throughput fluorescence microscopy relative to control. It counts as functional. In outline:
as §2

The subject of test [17] is H4. The experiment in a line: Increase in ratio of light chain 3 subunit 2 to light chain 3 subunit 1 in human H4 cells at 3.9 uM after 4 hrs by Western blot. It counts as functional, cell-based. The gist of the method:
as §4

Test [18] has as its target T1, Serine/threonine-protein kinase mTOR. Briefly: Effect on mTOR phosphorylation in human H4 cells at 3.9 uM after 4 hrs. It counts as cell-based. In outline:
as §5

In test [19] the test system is H4. Briefly: Increase in FYVE-RFP+ vesicle intensity per cell in human H4 cells after 4 hrs relative to control. In kind it is functional. Also on record: concentration or dose not given beside the values. In outline:
as §3

Test [20] has as its system H4. The experiment in a line: Increase in FYVE-RFP+ vesicle intensity per cell in human H4 cells after 2 hrs relative to control. It counts as functional. Also on record: concentration or dose not given beside the values. The gist of the method:
as §3

Test [21] deals with H4. Briefly: Increase in FYVE-RFP+ vesicle intensity per cell in human H4 cells after 8 hrs relative to control. In kind it is functional. Also on record: concentration or dose not given beside the values. The gist of the method:
as §3

The test system of test [22] is H4. The experiment in a line: Increase in light chain 3-GFP+ autophagosome vesicle number per cell in human H4 cells at 3.9 uM after 24 hrs by high throughput fluorescence microscopy relative to control. It counts as functional. The gist of the method:
as §1

For test [23], the system named is H4. The experiment in a line: Increase in light chain 3-GFP+ autophagosome vesicle area per cell in human H4 cells at 3.9 uM after 24 hrs by high throughput fluorescence microscopy relative to control. In kind it is functional. In outline:
as §2

For test [24], the system named is H4. The experiment in a line: Increase in ratio of light chain 3 subunit 2 to light chain 3 subunit 1 in human H4 cells at 0.2 uM after 4 hrs by Western blot. It counts as functional, cell-based. The gist of the method:
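H4 cells were treated with each compound for 4 h, then lysed. Lysates were immunoblotted with anti-LC3 antibody, with actin as loading control. LC3II and LC3I bands were compared as an LC3II/LC3I ratio.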

Test [25] relates to H4. Briefly: Increase in light chain 3-GFP+ autophagosome vesicle number per cell in human H4 cells at 0.2 uM after 24 hrs by high throughput fluorescence microscopy relative to control. In kind it is functional. The gist of the method:
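H4 cells stably expressing LC3-GFP were grown in DMEM with 10% FBS and 2 mM L-glutamine at 37°C, 5% CO2. They were exposed to each compound for 24 h, with DMSO as negative and rapamycin as positive control. Cells were then fixed in 4% paraformaldehyde and stained with 3 μg/ml DAPI. High-throughput fluorescence imaging scored LC3-GFP spot number, size and intensity, expressed relative to DMSO. Mean ± SD of triplicates; experiments repeated three times.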

Test [26] deals with H4. The experiment in a line: Induction of light chain 3-GFP level in human H4 cells at 0.2 uM after 24 hrs by high throughput fluorescence microscopy relative to control. It counts as functional.
For test [27], the target named is T1, Serine/threonine-protein kinase mTOR. The experiment in a line: Effect on mTOR phosphorylation in human H4 cells at 0.2 uM after 4 hrs. It counts as cell-based. In outline: as §5
In test [28] the test system is H4. The experiment in a line: Increase in light chain 3-GFP+ autophagosome vesicle area per cell in human H4 cells at 0.2 uM after 24 hrs by high throughput fluorescence microscopy relative to control. In kind it is functional. The gist of the method: (§6)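 H4 cells stably expressing LC3-GFP, seeded in 96-well plates and exposed to compound for 24 h; screening concentrations were 3–12 μM, with rapamycin 0.22 μM and bafilomycin A1 0.40 μM. Cells fixed in 4% paraformaldehyde and stained with 3 μg/ml DAPI. Number, size and intensity of LC3-GFP spots measured by high-throughput fluorescence microscopy and expressed as percent of DMSO-treated wells. Rapamycin was the positive control. Triplicate wells, mean ± SD; experiments repeated three times.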

The subject of test [29] is H4. The experiment in a line: Increase in light chain 3-GFP+ autophagosome vesicle intensity per cell in human H4 cells at 0.2 uM after 24 hrs by high throughput fluorescence microscopy relative to control. In kind it is functional. The gist of the method:
as §6

Take `CN(C)C(=O)C(CCN1CCC(O)(c2ccc(Cl)cc2)CC1)(c1ccccc1)c1ccccc1` [LOPERAMIDE]: the Activity with H4 [1] came out at 126.76%; with H4 [2], 666.5%; in the test on H4 [3], 339.4%; in the test on H4 [4], 115.39%; in the test on H4 [5], 123.62%; in the test on H4 [7] it was 139.19%. The Activity in the test on H4 [8] is 125.21%; in the test with H4 [9], “Dose-dependent effect”; with H4 [10], 122.1%; in the test with H4 [11], 235.49%; in the test with H4 [13], 95.7%; in the test on H4 [14], 78.7%. In the test with H4 [6], the outcome was Active. Also, in [12], the result was inactive.

For `C=C(C)[C@H]1O[C@H]2CC[C@@]3(C)[C@@](O)(CC[C@H]4[C@@H]5OC(C)(C)[C@H]6C[C@@H]7C(=C)Cc8c(Cl)cc9[nH]c(c5c9c8[C@@]76O)[C@@]43C)[C@@]23O[C@H]3[C@H]1O` [PENITREM A], the Activity was 93.08% in the test on H4 [15]; 166.85% in the test on H4 [16]; 141.83% in the test on H4 [7]; 132.13% in the test on H4 [8]; “Dose-dependent effect” with H4 [9]; 126.09% with H4 [10]. Further, the Activity in the test on H4 [19] is reported as 87.41%; with H4 [20] it was 121.4%; in the test on H4 [21], 72.71%; in the test with H4 [22], 146.36%; in the test on H4 [14], 92.88%; with H4 [23], 163.15%. In addition, the result with H4 [17] was Active. In [18], the outcome was inactive.

As to `CO[C@H]1C[C@@H]2CC[C@@H](C)[C@@](O)(O2)C(=O)C(=O)N2CCCC[C@H]2C(=O)O[C@H]([C@H](C)C[C@@H]2CC[C@@H](O)[C@H](OC)C2)CC(=O)[C@H](C)/C=C(\C)[C@@H](O)[C@@H](OC)C(=O)[C@H](C)C[C@H](C)/C=C/C=C/C=C/1C` [SIROLIMUS], the outcome in the test with H4 [24] was Active. Also, the Activity in the test on H4 [7] was 165.87%; in the test with H4 [8], 149.89%; in the test on H4 [25], 205.66%; in the test on H4 [9], “Dose-dependent effect”; in the test on H4 [10] it was 171.67%; in the test on H4 [26] it was 88.62%. Also, the Activity in the test on H4 [19] is on record as 131.41%; with H4 [21], 152.35%; in the test on H4 [14] it was 159.89%; with H4 [28], 259.68%; in the test on H4 [29] it was 285.38%. Moreover, the AC50 entry in test [27] is “Not Active”.
